Screening results as filed in PubChem BioAssay.
Only some compounds are listed: those with a hit (about 2.6% of all), similar ones and a draw of the others.
GSTO1 counter = inhibitors of recombinant GSTO1, primary screen, counter-screen for RBBP9 inhibitor project, biochemical, fluorescence polarization. Glutathione S-transferase omega-1 (Homo sapiens), P78417. hit rate 1.1% among 300,000. activity-based probe fluorescence polarization. inhibition, % at 5.96 µM;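 active = inhibition above the campaign mean inhibition plus 3 SD, cut at about 35% in these data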;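 note: 0% = GSTO1-1 with DMSO and 100% = wells lacking GSTO1-1 enzyme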
Apaf-1 inh = inhibitors of human Apaf-1 apoptosome, primary screen, biochemical, DEVD-Rh110 fluorescence, uHTS. hit rate 0.71% among 330,000. reconstituted apoptosome caspase-3 activity. AID 489030, 2010. inhibition, % at 20 µM. Apoptotic protease-activating factor 1 (Homo sapiens), O14727; active = inhibition of at least 40% at 20 µM;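 note: plate controls were DMSO wells for no effect and DEVD-CHO caspase inhibitor wells for full effect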
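Assay system – apoptosome proteins · Medium – Hepes buffer, pH 7.5 · Also added – cytochrome c with DEVD-Rh110 · Timing – 30 min compound preincubation, 50 min activation, room temperature · Detection – Rh110 fluorescence, excitation 480 nm, emission 540 nm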
PAD4 FP inh = human PAD4 inhibitors, primary screen, biochemical, fluorescence polarization, 1536-well format; hit rate 0.41% among 330,000; inhibition, % at 6.36 µM; AID 485272, 2010; Protein-arginine deiminase type-4 (Homo sapiens), Q9UM07; recombinant PAD4, RCA probe fluorescence polarization;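 active = percent inhibition above a cutoff equal to the mean of all tested compounds plus 3 SD, cut at about 15% in these data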;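 note: 0% = PAD4 with RCA probe and DMSO and 100% = probe without PAD4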
PRMT1 FP inh = PRMT1 methyltransferase inhibitors, primary screen, biochemical, fluorescence polarization; Protein arginine N-methyltransferase 1 (Homo sapiens), Q99873; inhibition, % at 2.79 µM; hit rate 1.3% among 370,000; recombinant PRMT1, activity-based probe fluorescence polarization; AID 652257, 2013;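 active = inhibition above about 21% made by adding two undisclosed values, limit read from the data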
Target sequence (Q99873 whole entry, looked up): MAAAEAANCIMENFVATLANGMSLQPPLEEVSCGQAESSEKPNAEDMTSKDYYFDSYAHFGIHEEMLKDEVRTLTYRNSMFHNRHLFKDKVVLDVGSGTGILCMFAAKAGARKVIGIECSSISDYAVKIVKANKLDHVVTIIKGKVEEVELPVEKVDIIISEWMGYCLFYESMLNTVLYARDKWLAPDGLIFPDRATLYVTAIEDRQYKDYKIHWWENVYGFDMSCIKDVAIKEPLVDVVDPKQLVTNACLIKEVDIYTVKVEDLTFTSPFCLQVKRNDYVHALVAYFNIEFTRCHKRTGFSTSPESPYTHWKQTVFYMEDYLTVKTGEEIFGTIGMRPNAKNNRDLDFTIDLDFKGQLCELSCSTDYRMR
TDP2 inh = human TDP2 enzyme inhibitors, primary screen, biochemical, epi absorbance, recombinant enzyme; inhibition, % at 12.8 µM; Tyrosyl-DNA phosphodiesterase 2 (Homo sapiens), O95551; hit rate 0.34% among 370,000; T5PNP hydrolysis, p-nitrophenol absorbance 415 nm;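 active = inhibition above the mean of all tested compounds plus 3 SD, set per campaign, cut at about 25% in these data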;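 note: 0% = DMSO with enzyme and 100% = buffer with substrate but no TDP2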
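test system = human TDP2 enzyme | input = TDP2 enzyme at 120 nM final | medium = 50 mM Tris-HCl pH 7.5 with Mg2+, KCl, DTT, BSA | also added = T5PNP substrate, 5 mM | times = 2 h at 37 °C | technique = epi absorbance | benchmarks = high control without enzyme, low control DMSO plus TDP2 | replication = each compound tested once, singlicate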
Apaf-1 inh conf = Apaf-1 inhibitors, single-dose retest, confirmation, biochemical, fluorescence, DEVD-Rh110, 20 µM; shares compounds with Apaf-1 inh; reconstituted apoptosome, caspase-3 DEVD-Rh110 fluorescence; inhibition, % at 20 µM; hit rate 25% among 1,800;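 active = mean inhibition of at least 40% at 20 µM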;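 note: plate controls were DMSO wells for no effect and DEVD-CHO caspase inhibitor control wells for full effect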
Rh110 quench = Rh110 fluorescence interference by putative Apaf-1 inhibitors, confirmation, artefact control for Apaf-1 inhibitor project, biochemical, 20 µM; shares compounds with Apaf-1 inh; quenched caspase reaction; activation (fluorescence interference), % at 20 µM; 1,800 tested, under 10 active;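 active = signal rise of 40% or more at 20 µM, treated as a fluorescence artifact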
Apaf1 inh interf = fluorescence interference of Apaf-1 inhibitor hits, dose response, artefact control for Apaf-1 inhibitor project. fluorescence interference counterscreen, Apaf-1 assay format. 460 tested, under 10 active. shares compounds with Apaf-1 inh. IC50, µM; call rule not given here
Numbers without * were called inactive; . = no result shown.

SMILES	GSTO1 counter	Apaf-1 inh	PAD4 FP inh	PRMT1 FP inh	TDP2 inh	Apaf-1 inh conf	Rh110 quench	others
COc1cccc(-c2sc3cc(OC)c(OC)cc3c2-c2ccc(OCCN3CCCCC3)cc2)c1	.	66.4*	-2.0	.	.	10.0	14.6
COc1ccc(S(=O)(=O)N2CCCCCC2)cc1C(=O)N(C)Cc1c(F)cccc1Cl	.	42.6*	3.7	-1.2	-8.5	31.1	3.9
CCOC(=O)N1CCN(S(=O)(=O)c2ccc(C(=O)N(CCN(C)C)c3nc4ccc(CC)cc4s3)cc2)CC1	-0.2	4.1	-0.4	1.4	-7.1	.	.
CCOC(=O)c1cc2cc3ccccc3cc2[nH]1	5.1	58.4*	7.3	-5.2	-4.2	10.8	6.7
Cc1cc(C(=O)COc2cccc3cccnc23)c(C)n1C	25.6	53.4*	-6.7	20.4	8.8	15.8	12.6
O=C(O)C1Nc2c(Cl)cc(Cl)c(Cl)c2C2C=CCC12 (centres undefined)	25.5	.	-5.2	21.0	-16.6	.	.
O=C(O)c1ccc(NC2=C(N3CCOCC3)C(=O)c3ccccc3C2=O)cc1	46.4*	67.9*	-17.2	-1.9	22.4	50.6*	-0.7	Apaf1 inh interf=>100
CSCCC(NC(=O)/C(=C/c1ccco1)NC(=O)c1ccco1)C(=O)O (centres undefined)	3.5	-10.7	-3.0	5.0	6.8	.	.
COc1ccccc1C(CNC(=O)CNC(=O)c1ccccc1Cl)N1CCCC1 (centres undefined)	.	61.3*	-8.7	1.3	-9.1	43.1*	11.0	Apaf1 inh interf=>100
CCCCCc1cc(=O)oc2c(C(CCN3CCCC3)c3cc(OC)c(OC)c(OC)c3)c(OC)cc(OC)c12 (centres undefined)	2.6	49.7*	-0.6	-1.9	0.5	24.4	6.7
CC[C@@H](C)[C@H](NC(=O)OC(C)(C)C)c1nnc(S(=O)(=O)Cc2cc(C)ccc2C)o1	-2.8	7.2	-0.5	19.7	1.9	.	.
O=C(Cc1cccs1)Nc1ccc(Cl)cc1	9.2	-6.3	1.9	-1.4	-3.6	.	.
C[C@H](N)c1nnc(SCC(=O)c2ccc(Cl)cc2)o1	1.7	-5.8	-5.1	-3.9	-4.2	.	.
CCC[C@@H](CN1CCC[C@H]1CN1C(N)=NC[C@@H]1Cc1ccccc1)N1C[C@@H](Cc2ccccc2)N(CCCC2CCCC2)C1=N	.	70.1*	-0.2	.	.	12.9	4.0
COc1ccc(-c2nc3nc(C)c(Cc4ccccc4)c(=O)n3[nH]2)cc1	-91.0	49.5*	-2.2	0.8	-3.3	46.7*	1.1
CC1CCN(CCc2nc3cc(NC(=O)COc4ccccc4)ccc3n2C)CC1	-0.4	52.4*	2.2	1.8	3.8	18.7	-1.2
C#CCNC(=O)C[C@H]1C[C@@]2(C(=O)OC)C(=C[C@H](COCc3ccccc3)O[C@@H]2C)N(CCc2ccc(OC)c(OC)c2)C1=O	.	.	.	-2.3	-3.0	.	.
Cc1sc2ncnc(N3CCC(C(=O)Nc4ccc(Cl)c(Cl)c4)CC3)c2c1C	.	41.5*	-1.0	3.0	-10.8	31.5	11.7
CCC[C@@H](CN1CCC[C@H]1CN1C(N)=NC[C@@H]1Cc1ccccc1)N1C[C@@H]([C@H](C)CC)N(CCCC2CCCC2)C1=N	.	77.2*	-4.2	.	.	31.7	9.1
Cc1c(N=Cc2c(O)n(C3CCCCC3)c(=O)[nH]c2=O)c(=O)n(-c2ccccc2)n1C	-1.0	-1.7	-3.9	-3.0	0.8	.	.
COc1ccccc1-c1sc2ccccc2c1-c1ccc(OCCN2CCCCC2)cc1	.	62.1*	-1.9	.	.	10.1	10.2
Oc1cccc(/C=N/Nc2cc(N3CCCC3)nc(N3CCCC3)n2)c1	35.6*	96.9*	-9.7	9.8	-5.7	98.5*	11.0	Apaf1 inh interf=>100
C=CCn1c(SCC(=O)N(CC)CC)nc(O)cc1=O	7.9	-10.0	5.6	3.6	-2.0	.	.
CCOc1ccc(CNC(=S)N/N=C\c2ccc([N+](=O)[O-])cc2)cc1	5.1	30.9	-5.4	1.4	-2.5	.	.
CCN(c1ccccc1)S(=O)(=O)c1cccc(C(=O)NCCOc2ccccc2OC)c1	.	38.0	.	1.0	1.7	.	.
Fc1ccc(-c2nc3ccc(Br)cn3c2Cc2ccsc2)cc1	.	.	.	3.5	-7.6	.	.
